Test results from ChEMBL document CHEMBL4145662, “Novel Nonsteroidal Progesterone Receptor (PR) Antagonists with a Phenanthridinone Skeleton” (ACS Med Chem Lett, 2018).
Active and inactive are the calls of the source. No cut-off for these calls is given here.

Assays:
Format in all cases: cell-based
[1] = target: T1, Nuclear receptor ROR-alpha (Homo sapiens) (UniProt P35398); assay: Antagonist activity at human RORalpha1 expressed in HEK293 cells at 20 uM after 24 hrs by luciferase reporter gene assay
T1 sequence (whole entry): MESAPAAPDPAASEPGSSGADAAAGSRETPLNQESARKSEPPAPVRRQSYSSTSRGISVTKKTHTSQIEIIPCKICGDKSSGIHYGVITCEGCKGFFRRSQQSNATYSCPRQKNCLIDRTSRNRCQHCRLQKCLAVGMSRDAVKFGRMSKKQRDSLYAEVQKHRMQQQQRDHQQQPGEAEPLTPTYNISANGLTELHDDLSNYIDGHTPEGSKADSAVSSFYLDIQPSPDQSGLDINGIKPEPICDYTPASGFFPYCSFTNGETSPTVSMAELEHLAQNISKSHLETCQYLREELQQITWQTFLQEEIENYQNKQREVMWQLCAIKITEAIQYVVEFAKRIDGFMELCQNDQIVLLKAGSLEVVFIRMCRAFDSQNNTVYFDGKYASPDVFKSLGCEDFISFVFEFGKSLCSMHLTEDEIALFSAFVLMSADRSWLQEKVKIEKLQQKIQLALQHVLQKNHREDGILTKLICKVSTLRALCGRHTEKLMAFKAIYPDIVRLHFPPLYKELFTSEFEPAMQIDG
How it was run: (§1)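 Inverse agonism at RORα, RORβ or RORγ measured by reporter gene assay.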

[2] = target: T2, Oxysterols receptor LXR-alpha (Homo sapiens, UniProt Q13133); assay: Antagonist activity at human GAL4N-fused LXRalpha LBD expressed in HEK293 cells assessed as reduction in T0901317-induced transactivation activity after 24 hrs by luciferase reporter gene assay
T2 sequence (Q13133 whole entry): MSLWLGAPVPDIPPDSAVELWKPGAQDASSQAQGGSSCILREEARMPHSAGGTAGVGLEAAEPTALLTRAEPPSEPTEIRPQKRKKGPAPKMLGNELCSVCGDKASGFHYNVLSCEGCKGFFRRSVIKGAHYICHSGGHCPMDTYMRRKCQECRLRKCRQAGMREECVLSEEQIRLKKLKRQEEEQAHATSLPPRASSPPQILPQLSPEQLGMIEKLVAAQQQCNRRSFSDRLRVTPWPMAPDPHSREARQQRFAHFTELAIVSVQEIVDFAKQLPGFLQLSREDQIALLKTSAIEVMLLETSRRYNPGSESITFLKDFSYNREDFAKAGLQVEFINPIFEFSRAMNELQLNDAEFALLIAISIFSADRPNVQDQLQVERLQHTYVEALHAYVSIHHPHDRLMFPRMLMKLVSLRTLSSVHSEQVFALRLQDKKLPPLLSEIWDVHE

[3] = species on record: Homo sapiens; assay: Selectivity ratio of IC50 for human CMX-AR expressed in HEK293 cells to IC50 for PR in human T47D cells assessed as inhibition of progesterone-induced alkaline phosphatase activity
[4] = species on record: Homo sapiens; assay: Selectivity ratio of IC50 for human GAL4N-fused LXRbeta LBD expressed in HEK293 cells to IC50 for PR in human T47D cells assessed as inhibition of progesterone-induced alkaline phosphatase activity
[5] = target: T3, Glucocorticoid receptor (Homo sapiens, UniProt P04150); assay: Antagonist activity at human CMX-GRalpha expressed in HEK293 cells assessed as reduction in dexamethasone-induced transactivation activity after 24 hrs by luciferase reporter gene assay
T3 sequence (P04150 whole entry): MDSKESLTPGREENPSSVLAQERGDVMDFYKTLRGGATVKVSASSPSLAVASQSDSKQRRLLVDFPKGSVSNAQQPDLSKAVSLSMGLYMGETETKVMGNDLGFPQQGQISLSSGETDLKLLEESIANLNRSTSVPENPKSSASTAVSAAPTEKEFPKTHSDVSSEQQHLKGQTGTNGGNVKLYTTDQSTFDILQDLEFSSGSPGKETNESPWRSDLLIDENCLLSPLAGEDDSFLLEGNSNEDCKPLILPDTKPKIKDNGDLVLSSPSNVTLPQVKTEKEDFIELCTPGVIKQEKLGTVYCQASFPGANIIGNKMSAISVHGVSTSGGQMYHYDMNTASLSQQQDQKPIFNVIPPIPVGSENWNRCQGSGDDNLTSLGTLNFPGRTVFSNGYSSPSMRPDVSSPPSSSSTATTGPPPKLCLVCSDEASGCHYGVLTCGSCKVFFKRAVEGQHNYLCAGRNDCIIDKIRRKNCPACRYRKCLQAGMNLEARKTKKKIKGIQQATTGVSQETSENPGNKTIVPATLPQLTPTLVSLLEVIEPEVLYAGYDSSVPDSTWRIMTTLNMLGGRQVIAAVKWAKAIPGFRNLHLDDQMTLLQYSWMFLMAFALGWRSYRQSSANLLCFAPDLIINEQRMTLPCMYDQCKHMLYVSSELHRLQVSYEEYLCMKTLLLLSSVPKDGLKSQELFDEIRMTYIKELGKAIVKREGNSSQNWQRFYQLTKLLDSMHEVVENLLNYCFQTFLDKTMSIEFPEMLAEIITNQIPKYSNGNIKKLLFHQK
How it was run: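 GRα antagonism measured by reporter gene assay with dexamethasone (1 nM) as agonist.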

[6] = target: T4, Nuclear receptor ROR-gamma (Homo sapiens) (UniProt P51449); assay: Antagonist activity at human RORgamma1 expressed in HEK293 cells at 20 uM after 24 hrs by luciferase reporter gene assay; how it was run: as §1
T4 sequence (whole entry): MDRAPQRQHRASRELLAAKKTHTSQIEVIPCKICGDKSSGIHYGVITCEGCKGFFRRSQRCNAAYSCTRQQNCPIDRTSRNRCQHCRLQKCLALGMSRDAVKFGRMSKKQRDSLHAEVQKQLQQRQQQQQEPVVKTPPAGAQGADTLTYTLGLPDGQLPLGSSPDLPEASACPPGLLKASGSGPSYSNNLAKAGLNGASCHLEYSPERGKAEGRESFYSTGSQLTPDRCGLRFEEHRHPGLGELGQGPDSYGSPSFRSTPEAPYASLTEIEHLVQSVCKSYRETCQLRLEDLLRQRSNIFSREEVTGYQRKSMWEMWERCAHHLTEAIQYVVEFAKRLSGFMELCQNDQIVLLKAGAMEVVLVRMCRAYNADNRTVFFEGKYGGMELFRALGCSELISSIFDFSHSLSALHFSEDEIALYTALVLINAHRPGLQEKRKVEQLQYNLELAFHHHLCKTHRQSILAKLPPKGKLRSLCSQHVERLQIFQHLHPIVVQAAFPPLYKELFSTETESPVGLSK

SMILES | Activity [1] | IC50 [2] [µM] | Ratio IC50 [3] | Ratio IC50 [4] | IC50 [5] [µM] | Activity [6]
Cc1cc(C(O)(C(F)(F)F)C(F)(F)F)cc2c1[nH]c(=O)c1ccccc12 | inactive | > 20 | > 100 | > 100 | > 20 | –
Cc1cc(C(O)(C(F)(F)F)C(F)(F)F)cc2c1[nH]c(=O)c1cc(F)ccc12 | inactive | > 20 | > 30 | > 300 | > 20 | inactive
Cc1cc(C(O)(C(F)(F)F)C(F)(F)F)cc2c3ccc(F)cc3c(=O)n(C)c12 | inactive | > 20 | > 10 | > 300 | > 20 | inactive
